This is an account of results in ChEMBL document CHEMBL4725241, “Discovery of BMS-986235/LAR-1219: A Potent Formyl Peptide Receptor 2 (FPR2) Selective Agonist for the Prevention of Heart Failure” (J Med Chem, 2020).

The source made the active and inactive calls.

Data set [1] addresses T1, N-formyl peptide receptor 2 (Homo sapiens, UniProt P25090).
T1 sequence (P25090 whole entry): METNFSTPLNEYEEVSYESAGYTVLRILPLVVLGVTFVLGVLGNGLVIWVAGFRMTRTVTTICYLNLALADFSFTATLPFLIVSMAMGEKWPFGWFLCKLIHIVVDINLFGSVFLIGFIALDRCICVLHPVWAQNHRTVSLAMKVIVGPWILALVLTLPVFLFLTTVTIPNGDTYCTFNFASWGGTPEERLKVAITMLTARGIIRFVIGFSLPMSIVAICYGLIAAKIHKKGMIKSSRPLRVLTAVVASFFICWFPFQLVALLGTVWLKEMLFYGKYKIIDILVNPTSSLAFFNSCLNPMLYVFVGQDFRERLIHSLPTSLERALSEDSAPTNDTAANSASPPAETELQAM
Nature of the data set: Agonist activity at human FPR2 expressed in HEK 293 cells co-expressing Galpha15 measured every 1.5 sec for 80 sec by Fluo-4 NW staining based scanning fluorometric method. The format is cell-based, HEK293. Put shortly:
(§1)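 HEK293 cells were transiently co-transfected with FPR plus Gα15 (Lipofectamine 2000), then reseeded after 24 h on poly-D-lysine plates and grown one more day. Cells were loaded with Fluo-4 NW for 45 min at 37°C. Compound was added and fluorescence (ex 485/em 525 nm) read for 80 s at 1.5 s intervals. Response = maximal peak minus basal.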

Data set [2] can be described thus: Cmax in BALB/cCrSlc mouse at 1 mg/kg, po by LC-MS/MS analysis. The data set is classed as ADME, organism-based. The arrangement: route oral, dose 1 mg/kg. Particulars: in vivo. Put shortly: (§2)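 Male animals dosed orally with a suspension in 0.5% MC. Blood was taken into EDTA 2K capillaries and plasma was stored frozen. Plasma was mixed with methanol/acetonitrile (1:1) plus internal standard, centrifuged, and drug was measured by LC-MS/MS. AUC0-inf was obtained by the trapezoidal rule, extrapolated with kel from the terminal phase. t1/2 = ln2/kel.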

A short description of data set [3]: Oral bioavailability in Crl:CD(SD) rat at 1 mg/kg by LC-MS/MS analysis. The format is ADME, organism-based. Particulars: in vivo. Put shortly: (§3)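 Oral bioavailability = (AUC0-inf,po/dose po)/(AUC0-inf,iv/dose iv) × 100. Oral dosing used a 0.5% MC suspension. IV dosing used a DMSO/PEG400/saline (5/47.5/47.5) solution, with CD1(ICR) mice for the iv arm. Plasma drug levels were measured by LC-MS/MS after methanol/acetonitrile extraction with internal standard.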

Data set [4] can be described thus: Volume of distribution at steady state in cynomolgus monkey at 1 mg/kg, iv by LC-MS/MS analysis. The data set is classed as ADME, organism-based, Macaca fascicularis. Particulars: in vivo, read-out: Vdss. Put shortly:
(§4)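 Male animals received intravenous solution in DMSO/PEG400/saline (5/47.5/47.5). EDTA plasma was extracted with methanol/acetonitrile (1:1) plus internal standard and quantified by LC-MS/MS. AUC0-inf was calculated by the trapezoidal rule with terminal-phase kel extrapolation.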

Data set [5] addresses T1, N-formyl peptide receptor 2. Nature of the data set: Agonist activity at human FPR2 expressed in CHO-K1 cells assessed as stimulation of beta-arrestin recruitment. The format is cell-based. Background: Arrestin recruitment assays detect the binding of arrestin to an activated receptor.
Data set [6] addresses T2, Formyl peptide receptor 2 (Mus musculus, UniProt O88536).
T2 sequence (O88536 whole entry): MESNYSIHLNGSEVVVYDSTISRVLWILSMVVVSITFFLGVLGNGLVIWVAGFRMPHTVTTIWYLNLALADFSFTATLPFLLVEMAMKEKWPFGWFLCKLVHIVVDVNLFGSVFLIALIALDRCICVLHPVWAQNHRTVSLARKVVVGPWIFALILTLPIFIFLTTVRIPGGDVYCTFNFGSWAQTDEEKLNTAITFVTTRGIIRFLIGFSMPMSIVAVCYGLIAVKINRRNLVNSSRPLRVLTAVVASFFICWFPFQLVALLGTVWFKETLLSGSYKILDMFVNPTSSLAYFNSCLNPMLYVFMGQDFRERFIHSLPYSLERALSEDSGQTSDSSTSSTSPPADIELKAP
Nature of the data set: Agonist activity at mouse FPR2 expressed in HEK 293 cells co-expressing Galpha15 measured every 1.5 sec for 80 sec by Fluo-4 NW staining based scanning fluorometric method. The format is cell-based, HEK293. Put shortly:
as §1

Data set [7] can be described thus: AUC (0 to infinity) in Beagle dog at 1 mg/kg, po by LC-MS/MS analysis. More on the design: route oral, time infinity, dose 1 mg/kg. Particulars: in vivo. The data set is classed as ADME, organism-based, Canis lupus familiaris. Put shortly:
as §2

Data set [8] is described as follows: Cmax in cynomolgus monkey at 3 mg/kg, po by LC-MS/MS analysis. More on the design: route oral, dose 3 mg/kg. The data set is classed as ADME, organism-based, Macaca fascicularis. Particulars: in vivo. Put shortly:
as §2

Data set [9] relates to Mus musculus. Nature of the data set: Antiinflammatory activity in mouse assessed as increase in LPS-induced IL-10 expression at 0.3 mg/kg, po.
The subject of data set [10] is Mus musculus. The experiment in a line: Cardioprotective activity in C57BL/6 mouse model of LAD coronary artery ligation-induced myocardial infarction assessed as reduction in LV chamber area at 0.3 mg/kg, po and measured after 28 days. Particulars: time 28.0 day. The format is functional, organism-based. Put shortly: (§5)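 Male C57BL/6 mice (10-12 weeks) underwent permanent LAD ligation under ketamine/xylazine, with shams having an untightened suture. Compound (0.3 mg/kg/d) or vehicle was given by oral gavage once daily (5 mL/kg) from post-MI day 4 for 24 days. Endpoints were taken at 28 days post-MI; scar length was quantified from LV cross sections.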

A short description of data set [11]: AUC (0 to infinity) in Crl:CD(SD) rat at 1 mg/kg, po by LC-MS/MS analysis. The format is ADME, organism-based. More on the design: time infinity, route oral, dose 1 mg/kg. Particulars: in vivo. Put shortly: as §2
The nature of data set [12]: Volume of distribution at steady state in Crl:CD1(ICR) mouse at 0.5 mg/kg, iv by LC-MS/MS analysis. Particulars: in vivo, read-out: Vdss. The format is ADME, organism-based. Put shortly:
as §4

The test system of another data set is CHO. Nature of the data set: Selectivity ratio of agonist activity at human FPR1 expressed in CHO cells to agonist activity at human FPR2 expressed in CHO cells. The data set is classed as cell-based. Put shortly:
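Ratio of FPR1 to FPR2 EC50 from the CHO-cell forskolin/IBMX cAMP HTRF assay, 30 min at room temperature, 4-parameter logistic fit.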

A short description of data set [13]: Half life in BALB/cCrSlc mouse at 1 mg/kg, po by LC-MS/MS analysis. The format is ADME, organism-based. Particulars: in vivo. Put shortly: as §2
In data set [14] the test system is Mus musculus. The experiment in a line: Cardioprotective activity in C57BL/6 mouse model of LAD coronary artery ligation-induced myocardial infarction assessed as reduction in heart weight at 0.3 mg/kg, po and measured after 28 days. The format is functional, organism-based. Conditions: time 28.0 day. Put shortly: as §5
The target in data set [15] is T2, Formyl peptide receptor 2. Nature of the data set: Agonist activity at mouse FPR2 expressed in CHO cells assessed as reduction cAMP accumulation incubated for 1 hr by TR-FRET assay. The data set is classed as cell-based. Background: cAMP levels reflect the balance of adenylyl cyclase and phosphodiesterase activity.
Data set [16] in a line: Total clearance in Beagle dog at 1 mg/kg, iv by LC-MS/MS analysis. The data set is classed as ADME, organism-based, Canis lupus familiaris. Conditions: in vivo. Put shortly:
as §4

Data set [17] in a line: Total clearance in cynomolgus monkey at 1 mg/kg, iv by LC-MS/MS analysis. The data set is classed as ADME, organism-based, Macaca fascicularis. Particulars: in vivo. Put shortly: as §4
A short description of data set [18]: Clearance in human liver microsome at 0.1 umol/l and measured for 60 mins by LC-MS/MS analysis. The data set is classed as ADME. Conditions: microsomes, 1 h, 0.1 µM, dose 0.1 µmol/L. Put shortly:
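Liver microsomes (1 mg protein/mL final) with an NADPH regenerating system were preincubated 5 min at 37°C, then given 0.1 µmol/L compound. Samples were taken at 0-60 min, quenched in methanol/acetonitrile with internal standard, and analysed by LC-MS/MS. Runs were in triplicate. kel came from 5-30 min points. CLint = kel/protein concentration (mL/min/mg protein).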
For orientation: Liver microsomes are vesicles of endoplasmic reticulum, rich in cytochrome P450 enzymes.

The nature of data set [19]: Oral bioavailability in cynomolgus monkey at 3 mg/kg by LC-MS/MS analysis. The data set is classed as ADME, organism-based, Macaca fascicularis. Conditions: in vivo. Put shortly:
as §3

Regarding `COc1cc(F)c([C@@H]2CNC(=O)[C@H]2NC(=O)Nc2ccccc2)c(F)c1` [BMS-986235], the concentration for a half-maximal effect (EC50) in [1] was 0.41 nM; in [5] it was 130 nM; in data set [6], 3.4 nM; in [15] it was 0.5 nM. In addition, the results for the Cmax in data set [2] and in data set [8] were 160 nM and 800 nM, respectively. Further, the bioavailability in data set [3] was determined as 67%; in data set [19], 49%. In addition, the values for the Vd in [4] and in data set [12] were 1.2 L/kg and 3.5 L/kg, respectively. In addition, the AUC(0-inf) in data set [7] worked out at 5.7 µM·h; in data set [11], 0.64 µM·h. Further, the result with Mus musculus [9], with Mus musculus [10] and in the data set with Mus musculus [14] was Active. The Ratio EC50 in the data set on CHO was 80. In data set [13], this compound showed a half-life of 40.8 min. Moreover, the clearance in [16] turned out to be 6.6 mL/min/kg; in data set [17], 12 mL/min/kg. The compound also showed a CLH in data set [18] of 3.3 µL/min/mg.

By EC50 is commonly meant the concentration at which the effect is half-maximal. Broadly, the Cmax is the maximum level reached in the sampled fluid or tissue. What is called bioavailability is the share of a dose that reaches the circulation, judged against a reference dose that is usually intravenous. One may read the AUC(0-inf) as the area under the concentration-time curve extrapolated to infinity. Broadly, the half-life is the time needed for the level to fall by half in the phase considered. In general, clearance refers to a measure of how efficiently the substance is removed, as volume per time.
